The target of test [1] is T1, cGMP-inhibited 3',5'-cyclic phosphodiesterase 3A (Homo sapiens, UniProt Q14432). The experiment in a line: Inhibition of human recombinant PDE3A assessed as cGMP hydrolysis after 60 mins by fluorescence polarization assay using tetramethylrhodamine-tagged cGMP as substrate. On the technique in general: Polarisation of emitted light reports the rotation of a fluorescent probe.

For test [2], the target named is T1, cGMP-inhibited 3',5'-cyclic phosphodiesterase 3A. The experiment in a line: Inhibition of human recombinant PDE3A assessed as cGMP hydrolysis at 50 uM after 60 mins by fluorescence polarization assay using tetramethylrhodamine-tagged cGMP as substrate. In outline: (§1)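 Single-point screen at 50 μM in triplicate. Recombinant PDE3A in 10 mM Tris-HCl pH 7.2, 10 mM MgCl2, 0.05% NaN3, 0.1% phosphate-free BSA. Substrate 50 nM FI-cAMP and/or TAMRA-cGMP, hydrolysis read simultaneously by IMAP fluorescence polarization after 60 min at room temperature and termination with binding solution.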

For test [3], the system named is HT-29. The experiment in a line: Growth inhibition of human HT-29 cells at 50 uM after 72 hrs by luminescent assay. Format: functional. To be noted: HT-29, 72 h, read-out: GI. In outline:
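HT-29 cells in RPMI 1640 with 5% FBS at 37 °C, 5% CO2, >95% viability required. Plated at 5000 cells/well and left 18–24 h, then given 50 μM compound in triplicate. Viability measured 72 h later by CellTiter-Glo luminescence.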

For test [4], the target named is T1, cGMP-inhibited 3',5'-cyclic phosphodiesterase 3A. The experiment in a line: Inhibition of human recombinant PDE3A assessed as cAMP hydrolysis at 50 uM after 60 mins by fluorescence polarization assay using fluorescein-tagged cAMP as substrate. The procedure, abridged: as §1
Test [5] deals with HT-29. As to the kind of experiment: Growth inhibition of human HT-29 cells after 72 hrs by luminescent assay. The class given is functional, cell-based. The note with it: HT-29, 72 h. In outline:
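HT-29 cells (ATCC) in RPMI 1640 + 5% FBS, 37 °C, 5% CO2; only cultures >95% viable (Trypan blue) used. Seeded 5000 cells/well, 18–24 h before treatment. Live cells read by CellTiter-Glo luminescence (ATP content) 72 h post-treatment.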

Consider 22 compounds from ChEMBL document CHEMBL1155296, “Design, synthesis and biological evaluation of novel pyridine derivatives as anticancer agents and phosphodiesterase 3 inhibitors” (Bioorg Med Chem, 2009).

By IC50 is commonly meant the midpoint of a concentration-inhibition curve. A word on the inhibition: it is the change of the read-out against control, counted positive when it falls.

Each structure is given as a SMILES string.

T1 sequence (Q14432 whole entry): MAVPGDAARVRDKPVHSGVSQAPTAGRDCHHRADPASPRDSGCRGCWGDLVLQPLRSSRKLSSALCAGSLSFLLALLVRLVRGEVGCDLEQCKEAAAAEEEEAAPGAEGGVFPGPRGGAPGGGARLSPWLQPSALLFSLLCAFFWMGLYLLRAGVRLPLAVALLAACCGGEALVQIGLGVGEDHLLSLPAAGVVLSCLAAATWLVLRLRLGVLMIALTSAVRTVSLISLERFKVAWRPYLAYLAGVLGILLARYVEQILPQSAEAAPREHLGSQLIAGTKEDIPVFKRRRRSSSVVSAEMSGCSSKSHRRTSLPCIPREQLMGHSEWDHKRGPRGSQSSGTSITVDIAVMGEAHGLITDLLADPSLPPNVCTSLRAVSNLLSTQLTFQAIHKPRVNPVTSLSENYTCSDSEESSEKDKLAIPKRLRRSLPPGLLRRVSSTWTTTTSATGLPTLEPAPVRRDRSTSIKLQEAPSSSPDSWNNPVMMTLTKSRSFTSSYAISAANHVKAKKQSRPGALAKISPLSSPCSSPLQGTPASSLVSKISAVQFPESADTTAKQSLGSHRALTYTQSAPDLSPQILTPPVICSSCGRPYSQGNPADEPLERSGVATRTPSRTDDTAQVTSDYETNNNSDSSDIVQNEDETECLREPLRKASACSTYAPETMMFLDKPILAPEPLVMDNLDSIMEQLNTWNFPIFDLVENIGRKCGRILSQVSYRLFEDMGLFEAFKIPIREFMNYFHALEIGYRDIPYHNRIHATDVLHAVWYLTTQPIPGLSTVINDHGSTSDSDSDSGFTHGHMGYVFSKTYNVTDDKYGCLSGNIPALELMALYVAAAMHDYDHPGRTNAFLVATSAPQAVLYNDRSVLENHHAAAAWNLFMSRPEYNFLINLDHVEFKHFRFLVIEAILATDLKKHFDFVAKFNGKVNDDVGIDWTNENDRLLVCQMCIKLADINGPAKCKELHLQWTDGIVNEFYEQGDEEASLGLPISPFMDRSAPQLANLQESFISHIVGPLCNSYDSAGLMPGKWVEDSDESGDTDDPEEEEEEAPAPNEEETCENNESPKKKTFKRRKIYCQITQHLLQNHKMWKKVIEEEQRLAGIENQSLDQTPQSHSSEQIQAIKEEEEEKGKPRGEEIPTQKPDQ

For the compound `CCOc1ccccc1-c1cc(-c2ccc(Br)cc2)nc(N)c1C#N`, the IC50 in test [1] came to 27 µM.

Regarding `CCOc1ccc(-c2cc(-c3ccc(Br)cc3)[nH]c(=O)c2C#N)cc1`, the inhibition came out at 10.8% in test [2] and 4.76% in test [4]. Moreover, in the test with HT-29 [3], the inhibition of growth at 50 µM was 10.7%.

Take `CCOc1ccc(-c2cc(-c3ccc4c(c3)OCO4)[nH]c(=N)c2C#N)cc1`: the inhibition in test [2] is -8.99%; in test [4], 45.9%. The inhibition of growth at 50 µM in the test on HT-29 [3] was 87.7%. The compound also had a half-maximal inhibitory concentration (IC50) with HT-29 [5] of 12 µM.

Turning to `COc1ccccc1-c1cc(-c2ccc3c(c2)OCO3)[nH]c(=O)c1C#N`, the inhibition in test [2] and in test [4] was 30% each time. Moreover, in the test on HT-29 [3], the inhibition of growth at 50 µM is 0%.

As to `N#Cc1c(-c2ccsc2)cc(-c2ccc3c(c2)OCO3)[nH]c1=N`, the inhibition in test [2] was found to be 3%; in test [4] it was 18%. For the same compound, in the test on HT-29 [3], the inhibition of growth at 50 µM worked out at 45%.

For the compound `COc1ccccc1-c1cc(-c2ccc3c(c2)OCO3)[nH]c(=N)c1C#N`, the values for the inhibition in test [2] and in test [4] were 35% and 45%, respectively. Also, the inhibition of growth at 50 µM in the test with HT-29 [3] came out at 95%. The compound further registered an IC50 in the test with HT-29 [5] of 4.17 µM.

As for `N#Cc1c(-c2cccs2)cc(-c2ccc(Br)cc2)[nH]c1=N`, the inhibition of growth at 50 µM with HT-29 [3] is 98.7%. In the test with HT-29 [5], this compound showed an IC50 of 35 µM. For the same compound, the inhibition in test [4] was found to be 3.57%.

Regarding `COc1ccccc1-c1cc(-c2ccc(Br)cc2)[nH]c(=O)c1C#N`, the results for the inhibition in test [2] and in test [4] were 15.1% and 6.12%, respectively. Besides, the inhibition of growth at 50 µM in the test with HT-29 [3] came to 13.6%.

For the compound `COc1ccccc1-c1cc(-c2ccc(Br)cc2)[nH]c(=N)c1C#N`, the inhibition of growth at 50 µM in the test on HT-29 [3] came to 75%. The compound also had an IC50 in the test with HT-29 [5] of 50 µM. Besides, the inhibition in test [4] is 16.3%.

As to `CCOc1ccccc1-c1cc(-c2ccc(Br)cc2)[nH]c(=O)c1C#N`, the inhibition in test [2] turned out to be 35.2%; in test [4], 13.1%. Moreover, in the test on HT-29 [3], the inhibition of growth at 50 µM is 2.81%.

For `CCOc1ccccc1-c1cc(-c2ccc(Br)cc2)[nH]c(=N)c1C#N`, the inhibition in test [2] came to 126%; in test [4] it was 37.9%. In addition, the inhibition of growth at 50 µM in the test with HT-29 [3] was found to be 99.8%. Besides, the IC50 in the test on HT-29 [5] amounted to 13 µM.

`N#Cc1c(-c2ccsc2)cc(-c2ccc(Br)cc2)[nH]c1=O`: the inhibition in test [2] was -5%; in test [4], 2%. Besides, in the test with HT-29 [3], the inhibition of growth at 50 µM was -25%.

`CCOc1ccccc1-c1cc(-c2ccc3c(c2)OCO3)[nH]c(=N)c1C#N`: the figures for the inhibition in test [2] and in test [4] were 26.2% and 19%, respectively. Further, the inhibition of growth at 50 µM in the test with HT-29 [3] stood at 91.2%. The compound further showed an IC50 in the test on HT-29 [5] of 3 µM.

Regarding `CCOc1ccccc1-c1cc(-c2ccc3c(c2)OCO3)[nH]c(=O)c1C#N`, the inhibition in test [2] amounted to 14.4%; in test [4], 7.65%. Besides, in the test on HT-29 [3], the inhibition of growth at 50 µM turned out to be 8.28%.

With `CCOc1ccc(-c2cc(-c3ccc4c(c3)OCO4)[nH]c(=O)c2C#N)cc1`, the figures for the inhibition in test [2] and in test [4] were 22.3% and 10.5%, respectively. Moreover, in the test with HT-29 [3], the inhibition of growth at 50 µM worked out at 3.84%.

Take `N#Cc1c(-c2cccs2)cc(-c2ccc3c(c2)OCO3)[nH]c1=O`: the results for the inhibition in test [2] and in test [4] were 49.6% and 32.3%, respectively. For the same compound, in the test with HT-29 [3], the inhibition of growth at 50 µM amounted to 6.14%.

For `CCOc1ccc(-c2cc(-c3ccc(Br)cc3)[nH]c(=N)c2C#N)cc1`, the inhibition was determined as 50% in test [2] and 30% in test [4]. Moreover, the inhibition of growth at 50 µM in the test with HT-29 [3] was determined as 75%. The compound further came in with a 50% inhibitory concentration (IC50) with HT-29 [5] of 14.2 µM.

Turning to `N#Cc1c(-c2cccs2)cc(-c2ccc(Br)cc2)[nH]c1=O`, the inhibition in test [2] was determined as 4%; in test [4] it was 3%. Further, the inhibition of growth at 50 µM in the test on HT-29 [3] is -20%.

Turning to `Cc1[nH]c(=O)c(C#N)cc1-c1ccncc1` [MILRINONE], the inhibition was found to be 35% in test [2] and 77% in test [4]. In the test with HT-29 [3], the inhibition of growth at 50 µM worked out at 0%. In addition, in the test on HT-29 [5], the IC50 is above 50 µM.

With `N#Cc1c(-c2cccs2)cc(-c2ccc3c(c2)OCO3)[nH]c1=N`, the inhibition in test [2] was 10%; in test [4] it was 5%. Besides, in the test with HT-29 [3], the inhibition of growth at 50 µM is -20%.

Regarding `N#Cc1c(-c2ccsc2)cc(-c2ccc(Br)cc2)[nH]c1=N`, the inhibition in test [2] amounted to 42%; in test [4] it was 1.5%. The inhibition of growth at 50 µM in the test on HT-29 [3] was -5%.

For the compound `N#Cc1c(-c2ccsc2)cc(-c2ccc3c(c2)OCO3)[nH]c1=O`, the figures for the inhibition in test [2] and in test [4] were 20% and 8%, respectively. Further, in the test on HT-29 [3], the inhibition of growth at 50 µM is -25%.
